# Test results: ChEMBL document CHEMBL3045743, “Synthesis and herbicidal activity of isoindoline-1,3-dione substituted benzoxazinone derivatives containing a carboxylic ester group” (J Agric Food Chem, 2009); call rule not given here
# How the values were obtained:
# Setaria viridis [1] = assay: Pre-emergence herbicidal activity against Setaria viridis (green foxtail) assessed as growth inhibition at 75 g.a.i./ha applied 24 hr after seeds were sown measured after 15 days; format: functional; settings: read-out: GI
# How it was run: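 Preliminary pre-emergence screen at a single rate of 75 g a.i./ha. Stock diluted with water and sprayed on greenhouse pots 24 h after seeds were sown 5 mm deep in clay soil (pH 6.5, 1.7% organic matter); grown at 22-25 °C. Untreated and DMF solvent controls included; triplicate. Visual % growth inhibition vs untreated after 15 days, averaged and banded (>80% top band).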
# [2] = test system: Brassica rapa subsp. oleifera; assay: Phytotoxicity against Brassica rapa subsp. oleifera assessed as growth inhibition at 7.5 to 60 g.a.i/ha post-emergent application measured after 15 days by greenhouse crop selectivity assay; format: organism-based; settings: in vivo, other, 360 h
# How it was run: (§1)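 Postemergence crop selectivity test on pot-grown plants in a greenhouse, in clay soil (pH 6.5, 1.7% organic matter, CEC 12.9 cmol/kg). Stock was diluted with water and sprayed at 60, 30, 15 or 7.5 g a.i./ha, in triplicate. Growth inhibition was rated visually against untreated controls after 15 days and given as the triplicate mean percentage.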
# Glycine max = assay: Phytotoxicity against Glycine max (soybean) assessed as growth inhibition at 7.5 to 60 g.a.i/ha post-emergent application measured after 15 days by greenhouse crop selectivity assay; format: organism-based; settings: in vivo, other, 360 h; how it was run: as §1
# [3] = Phytotoxicity against Oryza sativa (rice) assessed as growth inhibition at 150 g.a.i/ha pre-emergent application measured after 15 days by greenhouse crop selectivity assay; format: organism-based, L.; settings: in vivo, read-out: GI
# How it was run: (§2)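 Pre-emergence greenhouse crop selectivity test on pot-grown plants in clay soil (pH 6.5, 1.7% organic matter, 37.5% clay, CEC 12.9 cmol/kg). Stock solutions were diluted with water and applied at 300, 150, 75 or 37.5 g a.i./ha, in triplicate. After 15 days, phytotoxicity was scored visually against untreated controls as % crop growth inhibition, averaged over the triplicates.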
# Zea mays [4] = assay: Phytotoxicity against Zea mays (maize) assessed as growth inhibition at 150 g.a.i/ha pre-emergent application measured after 15 days by greenhouse crop selectivity assay; format: organism-based; settings: in vivo, other, 360 h; how it was run: as §2
# Zea mays [5] = assay: Phytotoxicity against Zea mays (maize) assessed as growth inhibition at 75 g.a.i/ha pre-emergent application measured after 15 days by greenhouse crop selectivity assay; format: organism-based; settings: in vivo, other, 360 h; how it was run: as §2
# Gossypium [6] = assay: Phytotoxicity against Gossypium (cotton) assessed as growth inhibition at 150 g.a.i/ha pre-emergent application measured after 15 days by greenhouse crop selectivity assay; format: organism-based; settings: in vivo, other, 360 h; how it was run: as §2
# Gossypium [7] = assay: Phytotoxicity against Gossypium (cotton) assessed as growth inhibition at 75 g.a.i/ha pre-emergent application measured after 15 days by greenhouse crop selectivity assay; format: organism-based; settings: in vivo, other, 360 h; how it was run: as §2
# Arachis hypogaea = assay: Phytotoxicity against Arachis hypogaea (peanut) assessed as growth inhibition at 150 g.a.i/ha pre-emergent application measured after 15 days by greenhouse crop selectivity assay; format: organism-based; settings: in vivo, other, 360 h; how it was run: as §2
# Setaria viridis [8] = assay: Post-emergence herbicidal activity against Setaria viridis (green foxtail) assessed as growth inhibition at 7.5 g.a.i./ha applied at one-leaf stage measured after 15 days; format: functional; settings: 360 h, read-out: GI
# How it was run: (§3)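 Pot-grown weeds sown 5 mm deep in greenhouse clay soil (pH 6.5, 1.7% organic matter, CEC 12.9 cmol/kg) at 22-25 °C. Stock diluted with water and sprayed post-emergence: dicots at 2-leaf stage, monocots at 1-leaf stage. Untreated and DMF solvent controls were included. % growth inhibition was scored visually versus untreated controls after 15 days. Triplicates averaged.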
# Echinochloa crus-galli [9] = assay: Post-emergence herbicidal activity against Echinochloa crus-galli (barnyard grass) assessed as growth inhibition at 7.5 g.a.i./ha applied at one-leaf stage measured after 15 days; format: functional; settings: 360 h, read-out: GI; how it was run: as §3
# Digitaria sanguinalis [10] = assay: Post-emergence herbicidal activity against Digitaria sanguinalis (hairy crabgrass) assessed as growth inhibition at 7.5 g.a.i./ha applied at one-leaf stage measured after 15 days; format: functional; settings: 360 h, read-out: GI; how it was run: as §3
# Setaria viridis [11] = assay: Pre-emergence herbicidal activity against Setaria viridis (green foxtail) assessed as growth inhibition at 7.5 g.a.i./ha applied 24 hr after seeds were sown measured after 15 days; format: functional; settings: read-out: GI
# How it was run: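 Secondary pre-emergence test run at 7.5, 15 and 37.5 g a.i./ha on pot-grown weeds in a greenhouse at 22-25 °C. Seeds sown 5 mm deep in clay soil (pH 6.5, 1.7% organic matter, CEC 12.9 cmol/kg). Stock diluted with water and applied 24 h after sowing. Done in triplicate; visual % growth inhibition vs untreated after 15 days, averaged.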
# Chenopodium album [12] = assay: Pre-emergence herbicidal activity against Chenopodium album assessed as growth inhibition at 7.5 g.a.i./ha applied 24 hr after seeds were sown measured after 15 days; format: functional; settings: read-out: GI
# How it was run: (§4)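 Weeds sown 5 mm deep in pots of greenhouse clay soil (pH 6.5, 37.5% clay, CEC 12.9 cmol/kg) and grown at 22-25 °C. Water-diluted formulation was applied pre-emergence 24 h after sowing. Untreated and DMF solvent controls were included. Growth inhibition was visually rated in % against untreated controls after 15 days, as the mean of triplicates.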
# Setaria viridis [13] = assay: Pre-emergence herbicidal activity against Setaria viridis (green foxtail) assessed as growth inhibition at 37.5 g.a.i./ha applied 24 hr after seeds were sown measured after 15 days; format: functional; settings: read-out: GI; how it was run: as §4
# Chenopodium album [14] = assay: Pre-emergence herbicidal activity against Chenopodium album assessed as growth inhibition at 37.5 g.a.i./ha applied 24 hr after seeds were sown measured after 15 days; format: functional; settings: read-out: GI; how it was run: as §4
# Echinochloa crus-galli [15] = assay: Post-emergence herbicidal activity against Echinochloa crus-galli (barnyard grass) assessed as growth inhibition at 15 g.a.i./ha applied at one-leaf stage measured after 15 days; format: functional; settings: 360 h, read-out: GI; how it was run: as §3
# Amaranthus spinosus = assay: Post-emergence herbicidal activity against Amaranthus spinosus assessed as growth inhibition at 15 g.a.i./ha applied at two-leaf stage measured after 15 days; format: functional; settings: 360 h, read-out: GI; how it was run: as §3
# Chenopodium album [16] = assay: Post-emergence herbicidal activity against Chenopodium album assessed as growth inhibition at 15 g.a.i./ha applied at two-leaf stage measured after 15 days; format: functional; settings: 360 h, read-out: GI; how it was run: as §3
# Abutilon theophrasti = assay: Post-emergence herbicidal activity against Abutilon theophrasti (velvetleaf) assessed as growth inhibition at 15 g.a.i./ha applied at two-leaf stage measured after 15 days; format: functional; settings: 360 h, read-out: GI; how it was run: as §3
# Setaria viridis [17] = assay: Pre-emergence herbicidal activity against Setaria viridis (green foxtail) assessed as growth inhibition at 15 g.a.i./ha applied 24 hr after seeds were sown measured after 15 days; format: functional; settings: read-out: GI; how it was run: as §4
# Digitaria sanguinalis [18] = assay: Pre-emergence herbicidal activity against Digitaria sanguinalis (hairy crabgrass) assessed as growth inhibition at 15 g.a.i./ha applied 24 hr after seeds were sown measured after 15 days; format: functional; settings: read-out: GI; how it was run: as §4
# Digitaria sanguinalis [19] = assay: Post-emergence herbicidal activity against Digitaria sanguinalis (hairy crabgrass) assessed as growth inhibition at 75 g.a.i./ha applied at one-leaf stage measured after 15 days; format: functional; settings: 360 h, read-out: GI; how it was run: as §3
# [20] = test system: Brassica rapa subsp. oleifera; assay: Phytotoxicity against Brassica rapa subsp. oleifera assessed as growth inhibition at 37.5 g.a.i/ha pre-emergent application measured after 15 days by greenhouse crop selectivity assay; format: functional; settings: pre-emergence, 360 h, read-out: GI
# How it was run: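 Pot-grown crop in greenhouse clay soil (pH 6.5, 1.7% organic matter, 37.5% clay, CEC 12.9 cmol/kg). Stock diluted with water and applied pre-emergence at 300, 150, 75 or 37.5 g a.i./ha. Cultivated 15 days, then phytotoxicity scored visually as % growth inhibition versus untreated controls. Triplicate treatments, averaged.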
# [21] = Phytotoxicity against Oryza sativa (rice) assessed as growth inhibition at 300 g.a.i/ha pre-emergent application measured after 15 days by greenhouse crop selectivity assay; format: organism-based, L.; settings: in vivo, read-out: GI; how it was run: as §2
Structure (SMILES),inhibition of growth at 75 g/ha (Setaria viridis [1]) [%],Activity [2],Activity (Glycine max),inhibition at 360 h [3] [%],growth inhibition (GI) (Zea mays [4]),growth inhibition (GI) (Zea mays [5]),growth inhibition (GI) (Gossypium [6]),growth inhibition (GI) (Gossypium [7]),growth inhibition (GI) (Arachis hypogaea),inhibition of growth at 7.5 g/ha (Setaria viridis [8]) [%],inhibition of growth at 7.5 g/ha (Echinochloa crus-galli [9]) [%],inhibition of growth at 7.5 g/ha (Digitaria sanguinalis [10]) [%],inhibition of growth at 7.5 g/ha (Setaria viridis [11]) [%],inhibition of growth at 7.5 g/ha (Chenopodium album [12]) [%],inhibition of growth at 37.5 g/ha (Setaria viridis [13]) [%],inhibition of growth at 37.5 g/ha (Chenopodium album [14]) [%],inhibition of growth at 15 g/ha (Echinochloa crus-galli [15]) [%],inhibition of growth at 15 g/ha (Amaranthus spinosus) [%],inhibition of growth at 15 g/ha (Chenopodium album [16]) [%],inhibition of growth at 15 g/ha (Abutilon theophrasti) [%],other results
CCOC(=O)C(CC)N1C(=O)C(C)Oc2cc(F)c(N3C(=O)C4=C(CCCC4)C3=O)cc21 (stereo not given),> 80,Toxic,Toxic,> 10,Not Active,Not Active,Not Active,Not Active,Not Active,20,0,40,0,100,0,100,0,100,100,100,inhibition of growth at 15 g/ha (Setaria viridis [17]): 0%; inhibition of growth at 15 g/ha (Digitaria sanguinalis [18]): 0%; inhibition of growth at 75 g/ha (Digitaria sanguinalis [19]): > 80%; inhibition of growth at 37.5 g/ha [20]: > 10%; inhibition at 360 h [21]: > 10%
CCOC(=O)C(C)N1C(=O)C(C)Oc2cc(F)c(N3C(=O)C4=C(CCCC4)C3=O)cc21 (stereo not given),> 80,Toxic,Toxic,> 10,Not Active,Not Active,Not Active,Not Active,Not Active,20,10,20,0,100,60,100,30,100,100,100,inhibition of growth at 15 g/ha (Setaria viridis [17]): 40%; inhibition of growth at 15 g/ha (Digitaria sanguinalis [18]): 40%; inhibition of growth at 75 g/ha (Digitaria sanguinalis [19]): > 80%; inhibition of growth at 37.5 g/ha [20]: > 10%; inhibition at 360 h [21]: > 10%
